# In the library only some 0.79% were active in any assay of this set; here they are far more common.
# bIAP act – increases bovine intestinal alkaline phosphatase activity; hit rate 0.17% among 200,000; activation factor at 20 µM; purified bovine IAP, CDP-star luminescence, 30 min; active compounds read high; fold of DMSO-control signal, blank-subtracted; AID 1016;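 active = activation factor of 2 or more at 20 µM, a signal rise over negative controls twice the positive control's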
# hIAP act – human IAP activation. hit rate 0.16% among 330,000. activation factor at 10 µM. purified human IAP, CDP-Star luminescence, 30 min; active compounds read high; 1 = vehicle-only enzyme, 0 = enzyme-free background. AID 2524. P09923;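 active = activation factor of the enzyme at least 2-fold when tested at 20 µM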
# Target sequence (P09923 whole entry, looked up): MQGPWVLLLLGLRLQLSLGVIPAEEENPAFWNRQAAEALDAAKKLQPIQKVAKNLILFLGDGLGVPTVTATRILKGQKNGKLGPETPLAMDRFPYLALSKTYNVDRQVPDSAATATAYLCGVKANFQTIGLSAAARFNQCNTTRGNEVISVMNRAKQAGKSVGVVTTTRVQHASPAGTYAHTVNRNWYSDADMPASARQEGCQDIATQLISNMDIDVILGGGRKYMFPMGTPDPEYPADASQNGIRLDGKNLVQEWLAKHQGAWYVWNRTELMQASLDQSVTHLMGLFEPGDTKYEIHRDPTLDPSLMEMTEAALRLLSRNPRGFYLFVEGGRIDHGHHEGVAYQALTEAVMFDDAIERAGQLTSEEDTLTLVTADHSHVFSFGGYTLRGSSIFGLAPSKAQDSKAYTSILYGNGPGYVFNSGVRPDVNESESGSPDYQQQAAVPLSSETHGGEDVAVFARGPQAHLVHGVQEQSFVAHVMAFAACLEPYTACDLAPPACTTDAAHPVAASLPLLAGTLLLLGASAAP
# mIAP block – blocks mouse intestinal alkaline phosphatase | purified mouse IAP, CDP-Star luminescence, 30 min | inhibition, % at 10 µM | hit rate 0.2% among 330,000 | AID 2806;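 active = inhibition of at least 40% at 10 µM in the primary screen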;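 note: plate controls were DMSO with enzyme for no effect and no enzyme wells for full effect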
# bIAP inh – blocks bovine intestinal alkaline phosphatase activity | AID 1019 | inhibition, % at 20 µM | purified bovine IAP, CDP-star luminescence, 30 min | 190,000 tested, under 10 active;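 active = over 50% inhibition of intestinal alkaline phosphatase at 20 µM in the single-dose screen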
#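 test system = bovine IAP enzyme | medium = DEA buffer 100 mM, pH 9.8, with MgCl2 1.0 mM, ZnCl2 0.02 mM | detection = luminescence | dosing = single compound dose of 20 µM, 2% DMSO final | incubation = 30 min reaction at room temperature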
# mIAP act – increases mouse intestinal alkaline phosphatase activity | AID 2805 | muIAP, CDP-Star luminescence, 30 min; active compounds read high; 1 = vehicle-only enzyme signal, 0 = enzyme-free wells | hit rate 0.24% among 330,000 | activation factor at 10 µM;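 active = activation factor of at least 2 at 20 µM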
#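 Assay system: mouse IAP enzyme / Compound: DMSO-dissolved test compounds / Timing: 30 min, room temperature / Measured by: luminescence from enzymatic CDP-Star hydrolysis / Control set: DMSO-only wells, enzyme-free buffer wells as negative control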
# hIAP block – blocks human intestinal alkaline phosphatase. hit rate 0.12% among 330,000. purified IAP, CDP-Star luminescence, 30 min. inhibition, % at 10 µM. P09923;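 active = inhibition reaching a set limit with compound at 10 µM in the primary screen, cut at about 35% in these data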;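 note: plate controls were DMSO wells with enzyme for no effect and no-enzyme buffer wells for full effect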
# Starred values were filed as active, the others as inactive; i = inactive; . = no result given.
SMILES,bIAP act,hIAP act,mIAP block,bIAP inh,mIAP act,hIAP block
C=C(C)[C@@H]1CC[C@]2(C(=O)O)CC[C@]3(C)C(CCC4[C@@]5(C)CC[C@H](O)C(C)(C)C5CC[C@]43C)C12 (some centres not stated),.,1.3,47*,.,0.53,-28
CC(=O)c1ccc(-c2ccc(/C=C(/Sc3n[nH]c(C)n3)C(=O)O)o2)cc1,.,1.3,26,.,0.74,-26
CCOP(=O)(OCC)C(NC(=O)Nc1ccc(Cl)c(Cl)c1)c1ccccc1 (configuration not stated),0.9,0.96,-402,6,5*,4
C[C@@H](OC(=O)c1[nH]cnc1C(=O)NCc1ccc(CNC(=O)OC(C)(C)C)cc1)c1ccccc1,.,1.6,-10,.,1.1,-61
CCC(C)NC(=O)c1ccc(N2CC3CC(C2)c2cccc(=O)n2C3)c(NC(=O)c2ccc(Br)o2)c1 (configuration not stated),.,1.1,2,.,0.98,-7
COc1ccc2[nH]c3c(NCCC4=CCCCC4)ncnc3c2c1,2.1*,.,.,-113,.,.
O=C1c2ccccc2S(=O)(=O)c2cc(N3CCc4ccccc4C3)ccc21,.,0.92,43*,.,0.57,8
O=C1c2ccccc2-c2onc3c(N4CCN(CCO)CC4)cc(N4CCN(C(=O)c5ccco5)CC4)c1c23,.,0.84,3,.,0.97,16
C=C(C)c1cccc(C(C)(C)NC(=O)Nc2ccc(OC)cc2)c1,1,0.8,-8,-1,1.1,20
O=C(COC(=O)[C@@H]1CCCN1S(=O)(=O)c1ccccc1F)Nc1ccc(OC(F)F)cc1,1,0.98,2,-2,0.98,2
Cc1ccccc1-c1cn(-c2ccccc2)c(=S)[nH]1,.,0.9,4,.,0.96,10
Cc1cc2nc(C3CCN(CC4COc5ccccc5O4)CC3)[nH]c2cc1C (configuration not stated),4.5*,0.84,-58,-350,1.6,16
CN(C)c1ccc(N=Nc2ccccc2C(=O)OCC(=O)NCC2CCCCC2)cc1,1.1,1,29,-5,0.71,-4
O=c1cc(-c2ccc(O)cc2)oc2c(C3OCC(O)C(O)C3O)c(O)c(C3OC(CO)C(O)C(O)C3O)c(O)c12 (configuration not stated),.,1,43*,.,0.57,-1
COc1ccc(S(=O)(=O)/N=C2/NC(=O)/C(=C/c3ccco3)S2)cc1,1.1,1.1,57*,-5,0.43,-8
CC(=O)Nc1ccc(S(=O)(=O)NCC(=O)NNC(=O)COc2c(C)cccc2C)cc1,.,1.8,41*,.,0.59,-83
Cc1ccc(Cl)cc1-n1ncc2c(NNC(=O)c3ccco3)ncnc21,1.4,2.4*,7,-37,0.93,-140
Cc1noc(-c2ccccc2)c1NC(=O)Nc1ccc(Cl)cc1,.,1.1,-206,.,3.1*,-10
O=C(Nc1cccc(Cl)c1)NC1CCN(C2CCCCC2)C1 (configuration not stated),.,1.1,-132,.,2.3*,-8
COCCCNC(=S)Nc1ccccc1C,0.9,0.86,8,13,0.92,14
CCCN(CCC)C(=O)CSc1nc2n[nH]c(C)c2c(=N)n1-c1ccc(OC)cc1,2.9*,1.1,-28,-190,1.3,-10
O=C(Nc1cccc(Cl)c1)c1cc(N=Nc2ccc([N+](=O)[O-])cc2Cl)ccc1O,.,0.61,26,.,0.74,38*
O=[N+]([O-])c1ccc(Oc2ccc(S(=O)(=O)N3CCOCC3)cn2)cc1,.,0.94,7,.,0.93,6
COc1ccc(Cl)c(N2CCN(CCCNC(=O)Nc3ccc(C)cc3)CC2)c1,2.2*,0.86,-79,-119,1.8,14
CCOC(=O)c1ccc(N2CCN(c3ccc(F)cc3)CC2)c(NC(=O)Nc2cccc(OC)c2)c1,0.7,1.1,-184,33,2.8*,-15
SMILES,bIAP act,hIAP act,mIAP block,bIAP inh,mIAP act,hIAP block
Cc1cc(C)c(NC(=O)c2ccc(CN3CCc4ccccc4C3)cc2)c(C)c1,2.1*,0.93,-4,-107,1,7
COc1ccc(CNc2ncnc3c2[nH]c2cc(OC)c(OC)cc23)cc1,.,1.1,-85,.,1.8,-6
Cc1ccsc1C(=O)Nc1ccc2c(c1)OCCO2,2.1*,0.94,-4,-110,1,6
COc1ccccc1CNC(=O)COC(=O)/C=C/c1ccc2ccccc2n1,.,1,3,.,0.97,-3
O=C(Nc1cccc(Cl)c1)NC1(C(=O)NCc2cccs2)CCCCC1,1.1,1.1,-121,-6,2.2*,-14
O=C1/C(=C/c2ccc(N3CCOCC3)o2)SC(=Nc2ccccc2)N1CCc1c[nH]c2ccccc12,0.6,0.57,12,40,0.88,43*
O=Cc1[nH]c2ccccc2c1N(C(=O)CCl)c1ccc([N+](=O)[O-])cc1,.,0.65,3,.,0.97,35*
Cc1ccc2c(c1)-n1c(nc3ccc(C)cc3c1=O)C(Cc1ccc(O)cc1)NC2=O (configuration not stated),.,0.98,-3,.,1,2
O=C(Nc1ccccc1)Nc1ccc(S(=O)(=O)N2CCCCC2)cc1,0.8,0.94,-140,17,2.4*,6
CC(C)(C)CC(C)(C)NC(=S)Nc1ccc(S(=O)(=O)N2CCOCC2)cc1,1,0.92,-115,-3,2.2*,8
O=C(Nc1ccccc1Cl)Oc1ccc(-c2ccccc2)cc1,.,0.96,-3,.,1,4
Cc1ccc(C(=O)Nc2ccncc2)cc1[N+](=O)[O-],.,1.2,3,.,0.97,-21
COc1ccc(OC)c(/C=C/C(=O)OCC(=O)N2CCN(S(=O)(=O)c3ccc(C)cc3C)CC2)c1,.,1,-7,.,1.1,-4
O=C(CSc1ccccn1)Nc1ccccc1F,0.9,1.1,-11,14,1.1,-8
CC(C)(C)c1ccc(NC(=O)Nc2ccc(OCC(=O)N3CCOCC3)cc2)cc1,1.3,1.1,-108,-29,2.1*,-5
COc1ccc(N2CC(C(=O)N[C@@H](CC(C)C)C(=O)NC3CCCC3)CC2=O)cc1 (some centres not stated),.,1.1,1,.,0.99,-12
CC1CCCCC1NC(=S)Nc1ccc(Cl)cc1Cl (configuration not stated),1,1.1,-178,-2,2.8*,-5
CC(C)CNC(=S)NC1CC2CCCC(C1)N2Cc1ccco1 (configuration not stated),1,1.2,-26,5,1.3,-16
CCN(C(=O)COC(=O)c1cc(Cl)ccc1OC)c1c(N)n(Cc2ccccc2)c(=O)[nH]c1=O,.,1,-2,.,1,-1
Cc1ccc(NC(=O)COc2ccccc2CNC(C)(C)CC(C)(C)C)cc1,30*,0.89,-58,i,1.6,11
CCc1cc2c(cc3c(=O)n(CC(=O)NCCCN4CCCCCC4)nc(CC)n32)s1,.,0.87,-2,.,1,13

# Screening data as filed in PubChem BioAssay.
